These results are taken from ChEMBL document CHEMBL5653624 (Biochem Pharmacol, 2016).

Experiment [1] has as its target T1, Histone deacetylase 3 (Mus musculus) (UniProt O88895).
T1 sequence (whole entry): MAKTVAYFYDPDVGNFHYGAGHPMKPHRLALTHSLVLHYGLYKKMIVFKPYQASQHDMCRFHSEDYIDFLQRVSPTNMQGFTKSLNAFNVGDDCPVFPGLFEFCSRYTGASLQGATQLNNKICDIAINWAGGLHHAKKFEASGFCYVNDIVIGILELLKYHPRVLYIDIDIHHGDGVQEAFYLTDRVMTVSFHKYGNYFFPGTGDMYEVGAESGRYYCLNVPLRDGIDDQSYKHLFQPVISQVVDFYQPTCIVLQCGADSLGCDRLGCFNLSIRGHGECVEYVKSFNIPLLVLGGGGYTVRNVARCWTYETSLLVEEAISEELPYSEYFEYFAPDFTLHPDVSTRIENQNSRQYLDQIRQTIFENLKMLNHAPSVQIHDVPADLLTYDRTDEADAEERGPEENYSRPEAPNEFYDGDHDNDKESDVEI
Nature of the experiment: Inhibition of HDAC3 in mouse RAW-Blue cells assessed as effect on NF-kappaB p65 transcriptional activity measured after 16 hrs by SEAP reporter gene assay. Format: cell-based. An outline of the steps: (§1)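 RAW-Blue cells (RAW 264.7-derived, stably expressing an NF-κB/AP-1-inducible secreted embryonic alkaline phosphatase) exposed to inhibitor for 20 h total, with 10 ng/ml LPS plus 10 ng/ml IFNγ added for the final 4 h. Supernatant mixed with QUANTI-Blue medium, 37 °C 1–2 h in the dark, absorbance 630 nm; reported as % of control.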

For experiment [2], the target named is T1, Histone deacetylase 3 (Mus musculus). Nature of the experiment: Inhibition of HDAC3 in mouse RAW264.7 cells assessed as effect on LPS/IFNgamma-induced NF-kappaB p65 nuclear translocation preincubated for 20 hrs followed by LPS/IFNgamma stimulation and measured after 1 hr by Western blot analysis. The format is cell-based. An outline of the steps: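 After 20 h inhibitor then 1 h LPS/IFNγ, RAW 264.7 cells fractionated into nuclear and cytosolic parts and immunoblotted for NF-κB p65; PARP-1 and β-actin as internal controls; densitometry as fold change versus LPS/IFNγ-treated control; 4 independent experiments, mean ± SD.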

For experiment [3], the system named is RAW264.7. In words: Antiinflammatory activity in LPS/IFNgamma-stimulated mouse RAW264.7 cells assessed as effect on NF-kappaB p65 mRNA expression preincubated for 20 hrs followed by LPS/IFNgamma stimulation and measured after 4 hrs by RT-qPCR analysis. The note with it: time 24.0 hrs. Format: functional, cell-based.
Experiment [4] relates to HASMC. Nature of the experiment: Antiinflammatory activity in HASMC cells assessed as effect on LPS/IFNgamma-induced iNOS gene expression at 2 uM […] and measured after 4 hrs by RT-qPCR analysis. The format is functional, cell-based. The note with it: Homo sapiens. An outline of the steps: (§2)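 HBE cells (passage 73–103) or immortalized hASM cells (2–3 donors, passage 27–35), serum-starved. Then 2 μM RGFP966 for 20 h, with LPS/IFNγ for the last 4 h. Total RNA isolated; RT-qPCR by 2−ΔΔCt, fold change versus LPS/IFNγ control. Mean ± SD of 3–5 independent experiments.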

Experiment [5] deals with Lung. Nature of the experiment: Antiinflammatory activity in C57bl/6 mouse precision-cut lung slices assessed as upregulation of LPS/IFNgamma-induced IkappaBalpha expression at 1 to 10 uM preincubated for 20 hrs followed by LPS/IFNgamma stimulation and measured after 4 hrs by Western blot analysis. The note with it: dose 1-10 µM, time 24.0 hrs. The format is functional, tissue-based.

In experiment [6] the test system is RAW264.7. Nature of the experiment: Antiinflammatory activity in LPS/IFNgamma-stimulated mouse RAW264.7 cells assessed as reduction in HDAC2 expression preincubated for 20 hrs followed by LPS/IFNgamma stimulation and measured after 4 hrs by Western blot analysis. The note with it: time 24.0 hrs. Format: functional, cell-based. An outline of the steps:
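RAW 264.7 cells were LPS/IFNγ-stimulated after inhibitor exposure, then lysed in Hepes/Triton buffer containing DTT, butyrate and protease inhibitors, freeze-thawed and cleared. Immunoblot with milk blocking and overnight primary antibody at 4 °C. Densitometry normalized to β-actin, LPS/IFNγ control set at 100%. Mean ± SD of 4 independent experiments.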

Experiment [7] has as its system HBE. In words: Antiinflammatory activity in HBE cells assessed as effect on LPS/IFNgamma-induced IL-10 gene expression at 2 uM […] by RT-qPCR analysis. The note with it: Homo sapiens. Format: functional, cell-based. In short, it runs like this:
as §2

In experiment [8] the target is T1, Histone deacetylase 3 (Mus musculus). In words: Inhibition of HDAC3 in mouse RAW264.7 cells assessed as effect on histone H3 peptide (KQLATKAAR) acetylation measured after 20 hrs by LC-MS/MS analysis. The format is cell-based. In short, it runs like this:
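Histones from RAW 264.7 (20 h treatment) run on 15% SDS-PAGE (7 μg), Coomassie-stained H3/H4 bands excised, destained, and chemically acetylated with acetic anhydride-d6 in 1 M ammonium bicarbonate; endogenous lysine acetylation ratio derived by mass spectrometry from deuterated versus non-deuterated acetyl mass difference.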

Experiment [9] deals with HASMC. Nature of the experiment: Antiinflammatory activity in HASMC cells assessed as effect on LPS/IFNgamma-induced IL-12b gene expression at 2 uM […] and measured after 4 hrs by RT-qPCR analysis. Format: functional, cell-based. The note with it: Homo sapiens. In short, it runs like this: as §2
Experiment [10] deals with T1, Histone deacetylase 3 (Mus musculus). Nature of the experiment: Inhibition of HDAC3 in mouse RAW264.7 cells assessed as effect on histone H4 acetylation measured after 20 hrs by Western blot analysis. The format is cell-based. In short, it runs like this:
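Histones extracted from RAW 264.7 cells after 20 h inhibitor treatment, protein quantified by micro BCA (BSA standard), and H3 and H4 acetylation assessed by Western blot versus vehicle-treated cells.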

Experiment [11] has as its system Lung. Nature of the experiment: Antiinflammatory activity in C57bl/6 mouse precision-cut lung slices assessed as upregulation of LPS/IFNgamma-induced IkappaBalpha gene expression at 1 to 10 uM preincubated for 20 hrs followed by LPS/IFNgamma stimulation and measured after 4 hrs by RT-qPCR analysis. The format is functional, tissue-based. The note with it: dose 1-10 µM, time 24.0 hrs.

Experiment [12] addresses Histone deacetylase 1 (Mus musculus) (UniProt O09106). Nature of the experiment: Effect on HDAC1 nuclear localization in LPS/IFNgamma-stimulated mouse RAW264.7 cells preincubated for 20 hrs followed by LPS/IFNgamma stimulation and measured after 1 hr by Western blot analysis. The format is cell-based. An outline of the steps:
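RAW 264.7 cells treated for 20 h, then 1 h LPS/IFNγ, and fractionated into nuclear and cytosolic parts. Fractions immunoblotted, with PARP-1 and β-actin as internal controls. Densitometry with vehicle control set at 100%. Mean ± SD of 3–4 independent experiments.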

The subject of experiment [13] is HBE. In words: Antiinflammatory activity in HBE cells assessed as up regulation of LPS/IFNgamma-induced IL-6 gene expression at 2 uM […] by RT-qPCR analysis. Format: functional, cell-based. The note with it: Homo sapiens. In short, it runs like this: as §2
For experiment [14], the system named is Lung. Nature of the experiment: Antiinflammatory activity in C57bl/6 mouse precision-cut lung slices assessed as effect on LPS/IFNgamma-induced HDAC2 expression at 1 to 10 uM preincubated for 20 hrs followed by LPS/IFNgamma stimulation and measured after 4 hrs by Western blot analysis. Format: functional, tissue-based. The note with it: dose 1-10 µM, time 24.0 hrs.

The target of experiment [15] is T1, Histone deacetylase 3 (Mus musculus). Nature of the experiment: Inhibition of HDAC3 in mouse RAW-Blue cells assessed as reduction in LPS/IFNgamma-induced NF-kappaB p65 transcriptional activity preincubated for 16 hrs followed by LPS/IFNgamma stimulation and measured after 4 hrs by SEAP reporter gene assay. Format: cell-based. The note with it: time 20.0 hrs. An outline of the steps: as §1

Structures are written as SMILES. The source made the active and inactive calls. The rule behind the calls is not given here.

Histone deacetylase 1 (Mus musculus), sequence (O09106 whole entry): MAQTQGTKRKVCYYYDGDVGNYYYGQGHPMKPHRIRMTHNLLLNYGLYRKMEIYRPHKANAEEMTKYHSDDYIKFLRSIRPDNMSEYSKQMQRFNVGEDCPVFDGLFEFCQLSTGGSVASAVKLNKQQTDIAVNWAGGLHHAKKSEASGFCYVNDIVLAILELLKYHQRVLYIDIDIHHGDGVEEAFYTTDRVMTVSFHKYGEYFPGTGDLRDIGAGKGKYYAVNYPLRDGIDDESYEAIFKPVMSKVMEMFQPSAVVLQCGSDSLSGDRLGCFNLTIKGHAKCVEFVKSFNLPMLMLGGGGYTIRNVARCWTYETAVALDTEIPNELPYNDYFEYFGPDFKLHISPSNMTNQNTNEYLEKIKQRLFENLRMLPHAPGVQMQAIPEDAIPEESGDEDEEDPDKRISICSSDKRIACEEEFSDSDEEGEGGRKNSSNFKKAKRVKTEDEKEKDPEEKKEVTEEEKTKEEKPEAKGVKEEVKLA

In the case of `Nc1cc(F)ccc1NC(=O)/C=C/c1cnn(C/C=C/c2ccccc2)c1`, the inhibition result in experiment [1], in [2], in experiment [8] and in experiment [10] was “inactive” throughout. The outcome in [3], in [4], in [7], in [9], in experiment [12] and in experiment [14] was inactive. Moreover, the outcome in experiment [5], in [6], in experiment [11] and in experiment [13] was Active. Besides, in [15], the inhibition result was “Active”.
